From PubChem BioAssay
GPR7 antag = blocks human GPR7 receptor signaling. inhibition, % at 4.4 µM. hit rate 1.1% among 290,000. GPR7-expressing cells, fluorescence antagonist assay. AID 1861; in the data active means inhibition above about 16%, passing the limit was not always enough;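 further: cells stimulated with the agonist NPW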
Target sequence (P48145 whole entry, looked up): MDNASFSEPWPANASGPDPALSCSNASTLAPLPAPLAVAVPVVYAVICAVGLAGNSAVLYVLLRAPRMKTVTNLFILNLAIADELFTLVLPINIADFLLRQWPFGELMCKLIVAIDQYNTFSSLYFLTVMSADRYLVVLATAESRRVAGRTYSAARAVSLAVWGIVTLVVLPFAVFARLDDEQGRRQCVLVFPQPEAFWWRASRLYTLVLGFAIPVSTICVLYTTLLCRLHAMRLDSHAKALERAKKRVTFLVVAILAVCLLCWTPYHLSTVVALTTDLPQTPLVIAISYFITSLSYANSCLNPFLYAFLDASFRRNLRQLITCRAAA
697 NFkB inh = lowers PMA/ionomycin-induced NF-kB signal in 697 B cells | 697 B-cell NF-kB luciferase reporter, 16 h | inhibition, % at 4 µM | hit rate 0.33% among 330,000; in the data active means inhibition above about 35%
Jurkat NFkB inh = lowers PMA/ionomycin-induced NF-kB signal in Jurkat cells; PMA/ionomycin-induced NF-kB luciferase reporter, luminescence; hit rate 0.53% among 330,000; inhibition, % at 4 µM; AID 435003; in the data active means inhibition above about 50%
HSF1 inhib = HSF1 inhibition. activity change, negative = inhibition, % at 7.5 µM (by protocol). NIH3T3-HGL HSE-luciferase, MG132-induced, luminescence 8 h; active compounds read low. AID 2098. hit rate 0.77% among 300,000;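 active means more than half of replicate wells show activity change below -50%, luminescence cut by over half; inconclusive means some wells, but at most half, below -50%; inactive means no replicate well below -50%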;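 further: luciferase reports HSF-1 transcriptional activity via heat shock element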
HSF1 activator = increases HSF-1 driven luciferase reporter signal; activation, % at 9 µM; AID 504408; NIH3T3-HGL HSF-1 luciferase reporter, MG132, 8 h; 100% = twice DMSO control signal; hit rate 1.7% among 300,000;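 active means mean replicate activation of at least 50% with a set share of replicates each reaching 50%; inconclusive means only one of those two conditions met; inactive means mean below 50% and too few replicates reaching it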
T cruzi repl = T. cruzi replication inhibition | hit rate 1.4% among 300,000 | inhibition, % (no concentration beside the values) | T. cruzi beta-gal in NIH3T3, luminescence, 90 h;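 active means mean inhibition across valid replicates above about 55%, limit read from the data; inconclusive means mean below that limit but half or more replicates reach it; inactive means mean below it, under half of replicates reach it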;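 further: signal also drops with host cell toxicity which is not excluded here; higher percent means less beta-gal luminescence so fewer parasites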
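Incubation – ≥90 h infection period, 3 h prior cell attachment · System – NIH/3T3 fibroblasts plus reporter T. cruzi · Doses – compound pinned at 50 nL/well, DMSO · Read-out basis – percent inhibition of parasite-derived β-gal signal · Signal – luminescent β-galactosidase signal after 60 min lysis · Also added – 5000 T. cruzi trypomastigotes/well · Medium – Low-serum DMEM with 2% FBS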
Jurkat NFkB conf = lowers PMA/ionomycin-induced NF-kB signal in Jurkat cells; shares compounds with Jurkat NFkB inh; Jurkat NF-kB luciferase, 16 h; inhibition, % at 4 µM; hit rate 27% among 2,700;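 active means inhibition reaching about 45% at 4 µM in either replicate, limit read from the data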
A number is an active result; – = inactive; ? = inconclusive; · = no result shown. Shown are actives, neighbours in structure and some others; about 4.8% of the full set was active somewhere.

SMILES | GPR7 antag | 697 NFkB inh | Jurkat NFkB inh | HSF1 inhib | HSF1 activator | T cruzi repl | Jurkat NFkB conf
Fc1cccc2sc(Nc3nc4c(F)cccc4s3)nc12 | – | – | – | – | – | – | ·
COc1cccc(NC(=O)c2ccc3c(c2)CCCC3)c1 | – | – | – | – | – | – | –
COc1ccc(NC(=O)COC(=O)c2ccc3c(c2)OCO3)c(OC)c1 | · | – | – | · | · | · | ·
Cc1ccc(CN2CCCCC2C(=O)Nc2ccc(Oc3cccnc3)cc2)o1 (stereo not given) | – | – | 69 | – | – | – | –
O=C(CCc1ccccc1)NCC(c1ccco1)N1CCc2ccccc21 (stereo not given) | · | – | 59 | – | – | – | –
CC(C)N(Cc1ccccc1)C(=O)COC(=O)C1CCCCC1 | · | – | – | · | · | · | ·
Cc1ccc(OCc2cccc(S(=O)(=O)N(C)C)c2)c([N+](=O)[O-])n1 | – | – | – | – | – | – | ·
Cc1cc(C(=O)N2CC=C(c3ccccc3)CC2)c2ccccc2n1 | · | – | 67 | – | – | – | –
N#CC1=C(N)NC(SCc2ccccc2)=C(C#N)C12CCCCC2 | – | – | – | – | – | – | ·
COc1ccc(S(=O)(=O)Nc2ccccc2C(=O)Nc2nc(-c3ccc(F)cc3)cs2)cc1OC | – | – | – | – | – | – | ·
COc1cccc(OCCNC(=O)c2cc(OC)c(OC)c(OC)c2)c1 | – | – | – | – | – | – | ·
O=C1CC(c2cccc(Br)c2)c2cc3c(cc2N1)CCC3 (stereo not given) | – | – | 54.0 | – | – | – | –
CSc1ccc(S(=O)(=O)N2c3ccccc3CC2C)cc1 (stereo not given) | – | – | 55 | – | – | – | –
CCOc1cc(C(=O)N/N=C/C(Br)=C/c2ccccc2)cc(OCC)c1OCC | – | – | 58 | – | 87 | – | –
Cc1ccc(NC(=O)CSc2nc(-c3ccco3)cc(C(F)(F)F)n2)cc1C | – | – | 71 | – | – | – | 49
Cc1cccc(N2CCN(C(=O)c3c(-c4ccccc4Cl)noc3C)CC2)c1C | – | – | 67 | – | – | – | 51
O=C(c1ccc([N+](=O)[O-])cc1[N+](=O)[O-])N1CCCC1 | – | – | – | – | – | – | ·
CC1(C)SC(=S)N(NC(=O)Nc2cccc3ccccc23)C1N(O)C(=O)Nc1ccccc1 (stereo not given) | – | – | – | – | – | – | ·
CCc1ccc(NC(=O)COC(=O)CC2CCCC2)cc1 | · | – | – | · | · | · | ·
Cc1cc(NC(=O)CCC(=O)N(c2ccccc2)C(C)C(=O)NC2CCCC2)no1 (stereo not given) | – | – | – | – | – | – | ·
CC1Cc2ccccc2N1S(=O)(=O)c1cnc[nH]1 (stereo not given) | – | – | – | – | – | – | ·
O=S(=O)(Nc1nc2ccccc2nc1N1CCc2ccccc2C1)c1ccc(Br)cc1 | – | · | · | · | · | · | ·
O=C(CSc1nnc(-c2ccc(Br)cc2)o1)Nc1cccc(C(=O)O)c1 | – | – | 75 | – | – | – | –
S=C(NCCCN1CCOCC1)N1CCN(c2nc(-c3ccc(Cl)cc3)cs2)CC1 | – | – | 51 | – | – | – | –
Cc1ccc(CN2CCN(/N=C/c3ccc(C(F)(F)F)cc3)CC2)c(C)c1 | – | – | – | – | – | – | ·
SMILES | GPR7 antag | 697 NFkB inh | Jurkat NFkB inh | HSF1 inhib | HSF1 activator | T cruzi repl | Jurkat NFkB conf
CCOC(=O)c1oc2ccc(S(=O)(=O)n3nc(-c4ccc(OC)cc4)cc3N)cc2c1C | – | – | 58 | – | – | – | –
O=C(NCCNc1ccnc2cc(Cl)ccc12)c1ccccc1F | – | – | 56 | -79 | – | – | –
COc1ccccc1-c1nnc2n1N=C(c1ccc(O)c(O)c1)CS2 | – | – | 81 | – | – | – | 55
COC(=O)c1cnc(Oc2ccc(NC(=O)NC(=O)c3c(F)cccc3Cl)cc2)cc1C(F)(F)F | – | – | 50 | – | – | – | –
Cc1ccc2[nH]c(-c3cccc(F)c3)cc(=O)c2c1 | – | – | 52 | – | – | – | –
CN(C)c1ccc(C(=O)Nc2nc3c(s2)CCCC3)cc1 | – | – | – | – | – | – | –
C[C@]12CCC3C(CC[C@H]4CCCC[C@]34C)C1CC[C@@]2(O)CNCCO (stereo not given in full) | – | – | 56 | – | – | – | –
Cc1noc(C)c1COc1ccc(CC(=O)NCc2ccccc2)cc1 | 18 | – | 62 | · | · | – | –
CCOC(=O)c1c(-c2cccs2)csc1NC(=O)COC(=O)c1c(C)noc1C | – | – | – | – | – | – | ·
COc1ccc(Br)cc1/C(C)=N/NC1=NCCN1 | – | – | 67 | – | – | – | –
Cn1nccc1C(=O)N1CCC(Cc2ccccc2)CC1 | – | – | – | – | – | – | ·
COc1ccc(NC(=O)COc2cc(C)cc(C)c2)cc1S(=O)(=O)N1CCCCC1 | · | – | 57 | – | – | – | –
Cc1ccc(Cc2cnc(NC(=O)c3ccco3)s2)cc1 | – | – | – | – | – | – | ·
Cc1cccc(OCCNC(=O)c2ccc(Cl)c(S(=O)(=O)NCc3cccnc3)c2)c1 | · | – | 66 | · | · | · | –
CC1(C)CC2CC(C)(CN2S(=O)(=O)c2ccc(C(=O)Nc3cccc(S(=O)(=O)N4CCOCC4)c3)cc2)C1 (stereo not given) | – | – | 63 | – | – | – | 69
C#Cc1ccc(CN2CCCC(C(=O)Nc3ccccc3Oc3cccnc3)C2)cc1 (stereo not given) | – | – | – | – | – | – | ·
O=S(=O)(c1ccccc1)N1CCNCC1 | · | – | – | – | – | – | ·
O=C(/C=C\Nc1ccc2c(c1)OCO2)c1ccccn1 | – | – | 55 | -72 | – | – | –
CCCc1cc(C(=O)Nc2nccs2)cs1 | – | – | – | – | 86 | – | –
NC1=NC2(CCCCC2)N=C(Nc2ccc(F)cc2F)N1 | – | – | – | – | – | – | ·
O=C(Nc1ccc(N2CCOCC2)c(Cl)c1)c1c(F)c(F)c(F)c(F)c1F | – | – | – | – | – | – | ·
CC(=O)N1CCc2cc(S(=O)(=O)N3c4ccccc4CC3C)ccc21 (stereo not given) | – | – | 53 | – | – | – | –
CCN1CCN(C(=O)CN(CC)S(=O)(=O)c2ccc(F)cc2)CC1 | – | – | – | – | – | – | ·
Cc1cccnc1NC(=O)CSc1nnc(CNC(=O)c2cccc([N+](=O)[O-])c2)n1C | – | – | – | – | – | – | ·
Cc1cc(C)nc(SCC(=O)Nc2ccc(Br)cn2)n1 | – | – | – | – | – | – | ·
Cc1ccc(Nc2ncnc3c2oc2ccccc23)cc1 | – | – | – | – | – | – | ·
CN1CCN(c2ccc(NC(=O)c3sc4ccccc4c3Cl)cc2)CC1 | – | – | – | – | – | – | –
N#Cc1c(F)cccc1NCCCn1ccnc1 | · | – | – | – | – | – | ·
CCOC(=O)c1c(NC(=O)COc2ccccc2OCC)sc2c1CC(C)(C)NC2(C)C | · | – | – | – | – | – | ·
